# Data published in publication PMC4445880 (ACS chemical biology, 2013).
# Where “and” joins values, the source holds several entries; their conditions need not be identical. Equal values may be shown once.
# How the values were obtained:
# GFP-ZIPK = GFP-ZIPK (Homo sapiens, UniProt O43293); assay: FLECS elution from γ-linked ATP Sepharose; assay type: binding; settings: for elution of GFP-ZIPK from ATP Sepharose: titration 0.1−300 µM
# How it was run: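 Full-length ZIPK with N-terminal GFP was expressed in HEK293 cells. Crude lysate was bound to γ-linked ATP Sepharose for 0.5 h at 4 °C (pH 7.5, 60 mM MgCl₂), washed with high- then low-salt buffer, and split into 96-well filter plates. Test compound was added for 10 min at RT, as a 900 µM solution (screen) or 0.1−300 µM (titration), in 10% DMSO. Filtrate fluorescence was read at 485/535 nm. Controls were ATP 2−200 mM (positive) and 10% DMSO (negative). Hits were wells with >5000 counts (2.5 × background), checked by Western blot.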
# DAPK3 = DAPK3 (Homo sapiens, UniProt O43293); assay: KINOMEscan active-site dependent competition binding assay; settings: DAPK3 (ZIPK); from Kd values
# Chain of DAPK3 (O43293 whole entry): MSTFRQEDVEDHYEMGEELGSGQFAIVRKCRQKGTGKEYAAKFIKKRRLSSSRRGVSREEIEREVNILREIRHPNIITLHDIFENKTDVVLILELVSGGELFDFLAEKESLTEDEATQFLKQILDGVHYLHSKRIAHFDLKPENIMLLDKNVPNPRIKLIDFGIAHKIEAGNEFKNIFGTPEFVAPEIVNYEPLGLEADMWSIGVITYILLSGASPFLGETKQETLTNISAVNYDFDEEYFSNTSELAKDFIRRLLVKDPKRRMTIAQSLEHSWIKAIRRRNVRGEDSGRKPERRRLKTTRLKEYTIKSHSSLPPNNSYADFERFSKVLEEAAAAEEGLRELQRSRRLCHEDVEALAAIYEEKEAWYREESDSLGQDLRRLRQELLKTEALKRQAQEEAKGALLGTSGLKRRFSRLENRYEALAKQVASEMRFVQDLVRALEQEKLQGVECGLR
# DAPK1 = DAPK1 (Homo sapiens, UniProt P53355); assay: as above; settings: from Kd values
# Chain of DAPK1 (P53355 whole entry): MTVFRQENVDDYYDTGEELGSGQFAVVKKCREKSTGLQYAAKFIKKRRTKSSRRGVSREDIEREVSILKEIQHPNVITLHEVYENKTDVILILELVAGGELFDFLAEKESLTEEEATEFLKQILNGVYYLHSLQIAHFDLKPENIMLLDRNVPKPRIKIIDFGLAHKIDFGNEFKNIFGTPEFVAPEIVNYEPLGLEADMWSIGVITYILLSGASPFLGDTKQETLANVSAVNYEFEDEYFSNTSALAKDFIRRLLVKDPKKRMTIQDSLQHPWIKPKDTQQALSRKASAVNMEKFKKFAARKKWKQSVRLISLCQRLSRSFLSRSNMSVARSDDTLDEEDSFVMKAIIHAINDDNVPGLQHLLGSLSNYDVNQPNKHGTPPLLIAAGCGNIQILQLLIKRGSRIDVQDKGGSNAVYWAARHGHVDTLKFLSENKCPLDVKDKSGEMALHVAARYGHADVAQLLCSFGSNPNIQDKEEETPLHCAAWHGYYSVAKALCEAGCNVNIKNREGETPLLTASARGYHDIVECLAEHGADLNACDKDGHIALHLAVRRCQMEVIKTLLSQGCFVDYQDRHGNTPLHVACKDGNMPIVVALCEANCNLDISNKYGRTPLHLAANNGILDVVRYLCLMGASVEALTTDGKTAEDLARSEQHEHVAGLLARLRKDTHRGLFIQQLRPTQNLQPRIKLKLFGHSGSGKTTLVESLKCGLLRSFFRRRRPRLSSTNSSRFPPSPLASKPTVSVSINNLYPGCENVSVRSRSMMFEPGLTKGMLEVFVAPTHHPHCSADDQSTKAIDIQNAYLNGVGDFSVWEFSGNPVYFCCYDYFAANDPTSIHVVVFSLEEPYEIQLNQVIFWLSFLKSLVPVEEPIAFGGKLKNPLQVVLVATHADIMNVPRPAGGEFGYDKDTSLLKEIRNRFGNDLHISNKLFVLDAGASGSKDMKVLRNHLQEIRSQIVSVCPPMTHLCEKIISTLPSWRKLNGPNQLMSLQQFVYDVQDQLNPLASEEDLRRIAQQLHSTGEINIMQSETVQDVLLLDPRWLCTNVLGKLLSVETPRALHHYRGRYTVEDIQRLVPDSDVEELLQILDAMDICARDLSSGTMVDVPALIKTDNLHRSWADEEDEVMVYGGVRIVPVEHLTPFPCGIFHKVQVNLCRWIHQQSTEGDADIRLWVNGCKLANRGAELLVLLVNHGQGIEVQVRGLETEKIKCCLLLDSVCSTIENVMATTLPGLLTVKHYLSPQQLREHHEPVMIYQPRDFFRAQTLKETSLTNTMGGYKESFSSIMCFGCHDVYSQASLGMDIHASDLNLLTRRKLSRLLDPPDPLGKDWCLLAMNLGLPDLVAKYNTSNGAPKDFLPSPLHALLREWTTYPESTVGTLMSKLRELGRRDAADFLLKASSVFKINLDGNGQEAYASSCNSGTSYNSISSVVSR
# aortic SM cells = assay: RLC20 phosphorylation in aortic smooth muscle cells, basal and S1P stimulated; assay type: cell-based, human; settings: 50 µM, 30 min; for relative percent RLC20 phosphorylation, S1P stimulated state: S1P 0.25 µM
# How it was run: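 A mouse aortic smooth muscle cell line was grown in AmnioMax with 10% FBS at 37 °C and 5% CO₂, then serum-starved for 16 h. Subconfluent cells were given S1P (0.25 µM, 5 min) or left basal. They were then treated with test compound (50 µM) or 0.1% DMSO for 30 min. Cells were lysed in 1% SDS, 300 mM NaCl and 50 mM Tris-HCl pH 7.5. Phospho-RLC20 was measured by Western blot and densitometry.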
# [1] = system: rat caudal arterial smooth muscle; assay: RLC20 phosphorylation in rat caudal arterial smooth muscle; settings: 100 µM; 30 min CLa exposure
# [2] = system: rat caudal arterial smooth muscle strips; assay: Calyculin A induced contraction of rat caudal arterial smooth muscle strips; settings: 100 µM, calyculin A 0.5 mM; for maximum contractile force: 3 h
# How it was run: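 Intact rat caudal arterial smooth muscle strips were contracted with calyculin A (0.5 mM, 3 h). This was done in the presence of vehicle (DMSO) or test compound at 100 µM. Maximal force was expressed as percent of an initial reference KCl contraction. Time to reach 50% of maximal contraction after calyculin A was also calculated.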
# ROCK2 = ROCK2 (Rattus norvegicus, UniProt Q62868); assay: 33P-ATP filter-binding kinase assay; assay type: biochemical, human
# Chain of ROCK2 (Q62868 2-543 limits assumed): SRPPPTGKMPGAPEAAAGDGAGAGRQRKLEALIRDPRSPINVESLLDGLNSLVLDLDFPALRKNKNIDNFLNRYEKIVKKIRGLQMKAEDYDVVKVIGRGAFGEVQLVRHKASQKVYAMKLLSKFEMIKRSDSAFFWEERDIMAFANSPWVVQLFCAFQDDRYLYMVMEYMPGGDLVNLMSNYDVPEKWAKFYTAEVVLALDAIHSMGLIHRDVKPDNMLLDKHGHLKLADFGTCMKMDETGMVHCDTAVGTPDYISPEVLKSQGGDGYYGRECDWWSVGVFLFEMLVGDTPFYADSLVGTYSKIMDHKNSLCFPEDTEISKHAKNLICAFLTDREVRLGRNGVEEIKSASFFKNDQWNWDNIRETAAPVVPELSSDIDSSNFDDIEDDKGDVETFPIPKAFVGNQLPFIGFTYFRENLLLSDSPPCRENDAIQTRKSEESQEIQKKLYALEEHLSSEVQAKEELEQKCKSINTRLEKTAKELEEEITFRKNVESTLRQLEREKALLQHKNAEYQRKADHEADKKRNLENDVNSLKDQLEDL
# CaMK2 = assay: 33P-ATP filter-binding kinase assay; assay type: biochemical, human; settings: read-out: % activity against kinase, kinome profile
# How it was run: (§1)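 Kinome panel of 124 purified protein kinases run by an outside profiling centre using a ³³P-ATP filter-binding assay. Test compound was tested at 10 µM. Read-out is residual % enzyme activity.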
# rabbit ileum = assay: RLC20 and MYPT1 phosphorylation in Ca2+-sensitized rabbit ileum; settings: HS38 50 µM
# [3] = system: human coronary artery smooth muscle cells (CA-VSMC); assay: Phosphorylation in human coronary artery smooth muscle cells; assay type: cell-based; settings: HS38 10 µM, 40 min
# PIM1 = PIM1 (Homo sapiens, UniProt P11309); assay: 33P-ATP filter-binding kinase assay; assay type: biochemical
# Chain of PIM1 (P11309 whole entry): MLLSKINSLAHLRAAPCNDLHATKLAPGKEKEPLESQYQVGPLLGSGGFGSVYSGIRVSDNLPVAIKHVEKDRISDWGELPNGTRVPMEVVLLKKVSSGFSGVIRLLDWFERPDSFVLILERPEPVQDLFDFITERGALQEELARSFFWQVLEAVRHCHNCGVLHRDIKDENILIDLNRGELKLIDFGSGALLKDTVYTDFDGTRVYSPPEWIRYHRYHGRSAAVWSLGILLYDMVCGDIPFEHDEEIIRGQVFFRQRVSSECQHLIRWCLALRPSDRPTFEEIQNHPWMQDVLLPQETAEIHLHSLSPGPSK
# PIM2 = PIM2 (Homo sapiens, UniProt Q9P1W9); assay: 33P-ATP filter-binding kinase assay; assay type: biochemical
# Chain of PIM2 (Q9P1W9 whole entry): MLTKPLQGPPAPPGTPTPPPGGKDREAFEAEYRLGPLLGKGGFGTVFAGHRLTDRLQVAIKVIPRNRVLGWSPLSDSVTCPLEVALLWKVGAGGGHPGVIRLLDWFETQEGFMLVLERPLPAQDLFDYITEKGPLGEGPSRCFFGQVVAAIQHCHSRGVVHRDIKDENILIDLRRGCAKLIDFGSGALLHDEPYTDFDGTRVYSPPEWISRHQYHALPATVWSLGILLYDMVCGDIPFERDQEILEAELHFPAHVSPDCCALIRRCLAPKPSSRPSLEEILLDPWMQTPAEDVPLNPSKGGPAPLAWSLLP
# PKA = PKA (Homo sapiens, UniProt P17612); assay: 33P-ATP filter-binding kinase assay; assay type: biochemical; settings: read-out: % activity against kinase, kinome profile
# How it was run: as §1
# CK1α = CK1α (Homo sapiens, UniProt P48729); assay: 33P-ATP filter-binding kinase assay; assay type: biochemical; settings: read-out: % activity against kinase, kinome profile
# Chain of CK1α (P48729 whole entry): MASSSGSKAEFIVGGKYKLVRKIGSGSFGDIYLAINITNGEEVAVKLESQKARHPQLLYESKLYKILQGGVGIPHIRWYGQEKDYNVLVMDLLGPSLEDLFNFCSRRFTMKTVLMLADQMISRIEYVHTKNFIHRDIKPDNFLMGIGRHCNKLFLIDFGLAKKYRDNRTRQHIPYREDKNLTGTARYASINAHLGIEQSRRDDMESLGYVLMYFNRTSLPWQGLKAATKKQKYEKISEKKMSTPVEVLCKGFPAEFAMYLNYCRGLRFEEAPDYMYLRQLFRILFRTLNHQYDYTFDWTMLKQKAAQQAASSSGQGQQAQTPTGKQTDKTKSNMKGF
# How it was run: as §1
# [4] = system: rabbit ileum smooth muscle; assay: Ca2+-independent force development in rabbit ileum after MC-LR; settings: pCa 9.0; MC-LR 10 µM
# smMLCK = smMLCK (Homo sapiens, UniProt Q15746); assay: 33P-ATP filter-binding kinase assay; assay type: biochemical
# Chain of smMLCK (Q15746 1464-1719 limits assumed): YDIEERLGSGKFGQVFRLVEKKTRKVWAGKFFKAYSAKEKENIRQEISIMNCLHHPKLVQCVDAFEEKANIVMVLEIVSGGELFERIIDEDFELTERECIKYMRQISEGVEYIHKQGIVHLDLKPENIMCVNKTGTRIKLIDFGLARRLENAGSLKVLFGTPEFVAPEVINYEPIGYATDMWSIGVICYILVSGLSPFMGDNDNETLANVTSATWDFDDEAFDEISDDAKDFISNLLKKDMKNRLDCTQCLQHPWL
# PKN2 = PKN2 (Homo sapiens, UniProt Q16513); assay: 33P-ATP filter-binding kinase assay; assay type: biochemical; settings: read-out: % activity against kinase, kinome profile
# Chain of PKN2 (Q16513 whole entry): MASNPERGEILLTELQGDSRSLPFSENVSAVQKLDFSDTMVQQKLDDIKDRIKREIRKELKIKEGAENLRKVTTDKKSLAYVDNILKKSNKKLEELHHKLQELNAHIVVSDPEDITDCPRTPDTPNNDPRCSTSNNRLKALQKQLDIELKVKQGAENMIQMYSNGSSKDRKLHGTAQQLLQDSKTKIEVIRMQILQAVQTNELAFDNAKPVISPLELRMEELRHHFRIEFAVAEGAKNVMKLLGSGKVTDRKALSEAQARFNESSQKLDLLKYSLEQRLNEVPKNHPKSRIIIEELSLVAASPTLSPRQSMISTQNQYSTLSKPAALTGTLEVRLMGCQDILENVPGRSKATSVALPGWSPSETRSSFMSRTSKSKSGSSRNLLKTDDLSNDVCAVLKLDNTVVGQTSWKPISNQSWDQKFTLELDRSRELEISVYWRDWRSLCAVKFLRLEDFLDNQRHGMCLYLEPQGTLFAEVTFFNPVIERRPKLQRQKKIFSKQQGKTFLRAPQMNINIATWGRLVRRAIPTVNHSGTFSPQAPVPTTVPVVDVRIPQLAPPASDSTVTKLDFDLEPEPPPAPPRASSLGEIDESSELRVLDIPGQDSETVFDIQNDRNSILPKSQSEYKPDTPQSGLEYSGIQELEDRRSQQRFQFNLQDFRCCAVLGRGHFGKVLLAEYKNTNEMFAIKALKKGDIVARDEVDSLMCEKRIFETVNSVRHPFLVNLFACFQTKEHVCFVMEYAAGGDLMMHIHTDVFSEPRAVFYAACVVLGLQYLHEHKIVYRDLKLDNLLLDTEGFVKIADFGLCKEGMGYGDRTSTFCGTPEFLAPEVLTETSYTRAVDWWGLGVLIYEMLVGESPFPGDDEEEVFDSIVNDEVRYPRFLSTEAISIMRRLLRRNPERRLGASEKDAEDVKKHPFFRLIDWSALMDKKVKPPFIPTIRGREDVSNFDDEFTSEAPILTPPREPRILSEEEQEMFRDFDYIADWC
# How it was run: as §1
# IRAK4 = molecular target: T1, IRAK4 (Homo sapiens, UniProt Q9NWZ3); assay: 33P-ATP filter-binding kinase assay; assay type: biochemical
# T1 sequence (Q9NWZ3 1-460): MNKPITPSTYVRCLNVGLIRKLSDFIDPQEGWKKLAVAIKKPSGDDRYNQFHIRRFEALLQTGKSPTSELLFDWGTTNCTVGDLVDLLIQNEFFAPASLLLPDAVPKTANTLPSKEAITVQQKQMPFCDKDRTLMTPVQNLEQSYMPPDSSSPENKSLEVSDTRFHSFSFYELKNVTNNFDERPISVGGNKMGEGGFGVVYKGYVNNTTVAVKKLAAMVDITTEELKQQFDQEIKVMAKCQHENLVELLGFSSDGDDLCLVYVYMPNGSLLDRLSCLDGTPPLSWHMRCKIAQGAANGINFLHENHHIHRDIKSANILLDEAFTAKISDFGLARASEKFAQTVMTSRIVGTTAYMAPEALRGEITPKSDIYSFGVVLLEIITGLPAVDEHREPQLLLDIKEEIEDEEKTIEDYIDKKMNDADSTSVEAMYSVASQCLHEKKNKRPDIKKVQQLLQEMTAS
# Chain of GFP-ZIPK (O43293 whole entry): as the sequence (O43293 whole entry) above
structure (smiles),measurement,setting,value
"O=c1[nH]c(SCCO)nc2c1cnn2-c1cccc(Cl)c1 [HS43, 1-(3-Chlorophenyl)-6-((2-hydroxyethyl)thio)-1,5-dihydro-4H-pyrazolo[3,4-d]pyrimidin-4-one]",elution of GFP-ZIPK from ATP Sepharose,GFP-ZIPK,eluted far less GFP-ZIPK
same,fold less potent than HS38 / lower affinity,DAPK3,5 fold and ~ 5 fold
same,fold less potent than HS38,DAPK1,~ 5 fold
same,"relative percent RLC20 phosphorylation, basal (unstimulated) state",aortic SM cells,did not significantly affect
same,"relative percent RLC20 phosphorylation, S1P stimulated state",aortic SM cells,did not significantly affect
same,RLC20 phosphorylation,[1],did not affect
same,time required to reach 50% of maximal contraction (t1/2 max),[2],did not significantly affect
same,maximum contractile force,[2],did not significantly affect
"CC(Sc1nc2c(cnn2-c2cccc(Cl)c2)c(=O)[nH]1)C(N)=O (stereo not shown) [HS38, 2-((1-(3-chlorophenyl)-4-oxo-4,5-dihydro-1H-pyrazolo[3,4-d]pyrimidin-6-yl)thio)propanamide]",IC50,ROCK2,> 200 µM
same,activity against ROCK2,"ROCK2; ROCK2, duplicate validation",completely inactive
same,inhibition,"ROCK2; read-out: % activity against kinase, ROCK2, kinome profile",< 10%
same,increase in fluorescence above background,"GFP-ZIPK; FLECS screen, elution of GFP-ZIPK, drug candidate 900 µM solution",> 4 fold
same,elution of GFP-ZIPK from ATP Sepharose,GFP-ZIPK,produced a sigmoidal curve
same,inhibition,CaMK2,< 10%
same,MYPT1 Thr696 phosphorylation level,rabbit ileum,significantly reduced
same,RLC20 phosphorylation level,rabbit ileum,significantly reduced
same,phosphorylation state of Par-4,[3],not significantly affected
same,phosphorylation state of T855 of MYPT1,[3],not significantly affected
same,decrease in RLC20 phosphorylation,[3]; serum-free and 5% FBS conditions,21−23%
same,fold less potent than against DAPK1 and PIM3,PIM1,~ 10 fold
same,"relative percent RLC20 phosphorylation, basal (unstimulated) state",aortic SM cells,significantly decreased
same,"relative percent RLC20 phosphorylation, S1P stimulated state",aortic SM cells,significantly decreased
same,RLC20 phosphorylation,[1],significant reduction
same,fold less potent than against DAPK1 and PIM3,PIM2,~ 100 fold
same,inhibition,PKA,< 10%
same,time required to reach 50% of maximal contraction (t1/2 max),[2],more than doubled
same,maximum contractile force,[2],without significantly affecting
same,inhibition,CK1α,< 10%
same,lag time to the onset of force,[4],increased
same,rate of force development (t1/2),[4],increased
same,fold less potent than against DAPK1 and PIM3,smMLCK,~ 100 fold
same,inhibition,PKN2,< 10%
same,fold less potent than against DAPK1 and PIM3,IRAK4,~ 10 fold
"O=S(=O)(c1cccc2c(I)cccc12)N1CCCNCC1 [ML-7, reference compound]",elution of GFP-ZIPK from ATP Sepharose,GFP-ZIPK,failed to elute GFP-ZIPK
